# Exocytosis inh: lytic granule exocytosis inhibition; TALL-104 LAMP-1 surface exposure, flow cytometry; cells stimulated with thapsigargin and PMA; inhibition, % at 10 µM; 360,000 compounds, 0.66% hits; AID 651702;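 active = inhibition above about 55%, limit read from the data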
# iPSC survival up: increases survival of single human iPS cells; hiPSC single-cell survival, ATPlite luminescence; 100% = ROCK inhibitor wells, 0% = DMSO; survival enhancement, % at 20 µM; 360,000 compounds, 0.044% hits; AID 602274; in the data active = survival enhancement above about 18%;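 also: cells exposed to compounds for 16 hours before the ATP read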
# UBC13 polyUb: blocks human UBC13 polyubiquitin chain formation. inhibition, % at 20 µM. TR-FRET. AID 485273. 330,000 compounds, 0.47% hits; in the data active = inhibition above about 45%, passing the limit was not always enough
# Target sequence (P61088 whole entry, looked up): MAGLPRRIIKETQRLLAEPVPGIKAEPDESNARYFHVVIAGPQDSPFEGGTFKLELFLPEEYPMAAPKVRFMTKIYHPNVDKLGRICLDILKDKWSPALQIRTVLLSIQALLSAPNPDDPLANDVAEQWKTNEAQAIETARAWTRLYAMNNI
# beta cell repl: induces beta-cell replication in MIN6 cells; AID 2380; MIN6 cells proliferation, ATPlite luminescence, 48 h; cells starved in 0.2% serum; 100% = growth in 10% serum; 330,000 compounds, 0.29% hits; proliferation, % at 10 µM;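 active = compounds whose signal lies at least 3.5 SD above the mean of all wells on their plate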;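 also: 0% = DMSO-treated cells in low-serum medium and 100% = 10% serum control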
# MPTP block: blocks calcium-induced mitochondrial swelling | 360,000 compounds, 1.4% hits | inhibition, % at 10 µM | isolated mouse mitochondria, Ca2+ swelling absorbance, 30 min | AID 602449;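 active = inhibition of 50% or more, scaled per plate between neutral and stimulator controls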;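 also: 0% = DMSO wells given calcium and 100% = 1 mM EGTA wells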
# Apaf-1 inh: human Apaf-1 inhibition; reconstituted apoptosome caspase-3 activity, DEVD-Rh110 fluorescence; O14727; inhibition, % at 20 µM; AID 489030; 330,000 compounds, 0.71% hits; active = inhibition of at least 40% at 20 µM;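 also: plate controls were DMSO wells for no effect and DEVD-CHO caspase inhibitor wells for full effect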
#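 Material: biochemical Apaf-1 apoptosome reconstitution. Medium: Hepes buffer, pH 7.5. Also added: cytochrome c activation, bis-DEVD rhodamine 110 substrate. Timing: 30 min compound preincubation, 50 min activation, room temperature. Measured by: rhodamine 110 fluorescence at Ex 480/Em 540 nm.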
# Rh123 counter: membrane potential counter-screen of mitochondrial pore inhibitors; shares compounds with MPTP block; isolated mitochondria, Rhodamine 123 fluorescence; inhibition, % at 10 µM; 5,000 compounds, 78% hits; in the data active = inhibition above about 22%;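 also: 0% = DMSO vehicle and 100% = positive control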
# * = called active by the depositor; x = no result given. Sampled rows, rich in hits. Any-hit rate of the full collection: about 3%.
SMILES,Exocytosis inh,iPSC survival up,UBC13 polyUb,beta cell repl,MPTP block,Apaf-1 inh,Rh123 counter
CSc1nc(N)nc2c1ncn2CC(=O)N1CCN(Cc2c(C)cc(C)cc2C)CC1,5,-1,-6,-5,86*,7,77*
O=C(Nc1cc(Sc2nc3ccccc3s2)cc([N+](=O)[O-])c1)c1ccccc1F,2,-2,-4,-2,21,2,x
CO/N=C/C(C#N)c1ncc(C(F)(F)F)cc1Cl (stereo not drawn),-4,0,9,-3,99*,-6,92*
COc1ccc(S(=O)(=O)NC(=O)C2(C)CCN2C(=O)Cc2cc(C)cc(C)c2)cc1 (stereo not drawn),-4,-2,x,x,0,x,x
Cc1csc(NC(=O)Nc2ccc(Cl)cc2)n1,-3,-2,-4,-3,74*,14,69*
CN1CCN(/N=C/c2c3ccccc3c(Cl)c3ccccc23)CC1,52,-1,6,-6,91*,18,-21
COc1ccccc1NS(=O)(=O)c1cccc(NC(=O)Nc2ccc(Cl)cc2)c1,10,-2,0,-6,83*,26,72*
O=C(CCc1ccccc1)Nc1ccc2c(c1)C(=O)OC2,0,0,7,-1,-1,-2,x
CC(Oc1ccccc1)C(=O)Nc1nnc(S(=O)(=O)N2CCCCC2)s1 (stereo not drawn),4,0,-1,0,1,1,x
Cc1ccc(SCC(=O)OCC(=O)NCC2CCCCC2)cc1C,0,1,-2,-2,0,12,x
COc1cc(C)c(NC(=S)Nc2ccc(Cl)c(Cl)c2)cc1OC,-5,0,2,0,100*,9,82*
O=C(N[C@H]1CC[C@H](CCNS(=O)(=O)c2ccc(Cl)cc2)O[C@@H]1CO)c1cccc(F)c1,-5,x,x,x,-2,x,x
C=CCC1(CC=C)CCCN1C(=O)c1cc(COc2ccc(C)nc2)on1,0,0,6,-5,99*,12,90*
Cc1ccc(N(CC(=O)NCCc2ccc(F)cc2)S(=O)(=O)c2ccc(Cl)c([N+](=O)[O-])c2)c(C)c1,40,7,2,-6,68*,20,70*
COC(=O)c1c(Cc2ccccc2Cl)c[nH]c1C,-1,-1,-15,0,55*,14,24*
O=C(Nc1ccc(Cl)cc1)Nc1nnc(CSCc2ccccc2)s1,1,0,-21,0,97*,-5,60*
O=S(=O)(c1cc(C(F)(F)F)ccc1Cl)N1CCN(c2ncnc3ccccc23)CC1,-6,0,0,-6,93*,10,105*
C#CCOCCOCCOCCNc1nc(N2CCN(C(=O)Cn3cc(CCCCN)nn3)CC2)nc(N2CCN(C(=O)[C@H](C)n3cc(CCC(=O)O)nn3)CC2)n1,7,3,x,x,1,x,x
Cc1c(CN(C)C(=O)c2sc3cc(Cl)ccc3c2Cl)cnn1C,3,-1,7,-3,84*,7,80*
COC(=O)c1cc(CSc2nc3ccccc3[nH]2)oc1C,-2,-2,4,-4,82*,6,40*
Cc1ccc(NC(=O)c2c(C(F)(F)F)nn(C)c2SCc2ccc(Cl)cc2)cc1C,0,0,6,-6,36,-1,x
S=C(NCc1cccc(Cl)c1)NC1CCCCC1,5,-2,-1,-5,77*,13,67*
CC(C)Sc1nc(-c2cccs2)nc2cc(Cl)ccc12,-8,0,x,x,5,x,x
CCc1ccc(/C=C\C(=O)N2CCCC2)cc1,-2,1,-8,-4,2,-7,x
O=C(NC1CCN(c2ncccn2)CC1)c1ccccc1Cl,-2,-1,0,-3,0,0,x
SMILES,Exocytosis inh,iPSC survival up,UBC13 polyUb,beta cell repl,MPTP block,Apaf-1 inh,Rh123 counter
S=C(NC1CCCCC1)N(CCc1nc2ccccc2[nH]1)C1CCCC1,0,2,-14,-6,65*,1,79*
CCOC(=O)C(=C1Nc2ccccc2N1)n1c(-c2cnccn2)nc2ccccc21,-3,1,x,x,-2,x,x
C=CCNc1nc2ccccc2nc1NS(=O)(=O)c1ccc(Cl)cc1,-6,-1,-9,-3,4,-8,x
CCCCCc1cc(O)c2c(C)cc(=O)oc2c1,4,4,12,-6,86*,3,79*
Cc1ccc(OCCCN2C(=O)C(=O)c3cccc(C)c32)cc1,12,3,-12,-7,-18,36,x
Cc1ccc(S(=O)(=O)N2C[C@H]3C(=O)C[C@@H](c4ccccc4)N(S(=O)(=O)c4ccc(C)cc4)[C@H]3C[C@H]2c2ccccc2F)cc1,-7,0,x,x,0,x,x
N#C/C(=C\c1ccc(Sc2ccc(Cl)cc2)o1)c1nc2ccccc2[nH]1,1,1,x,x,106*,x,69*
O=C(C[C@H]1C(=O)N(C2CCCCC2)C[C@@H]1c1ccccc1)Nc1ccc(Br)cc1,-5,0,x,x,0,x,x
O=[N+]([O-])c1ccc(N/N=C/c2cccc(O)c2O)c(S(=O)(=O)N2CCOCC2)c1,2,0,-24,-5,20,8,x
Cc1ccc(-c2ccc(CN3C(C)C(=O)N(Cc4cn(Cc5ccco5)nn4)CCS3(=O)=O)cc2)c(C)c1 (stereo not drawn),1,-1,x,x,-4,x,x
CN1/C(=C/c2cc[n+](C)c3ccccc23)C=Cc2ccccc21,6,-5,x,x,75*,x,59*
c1ccc(CCn2cccc2)nc1,4,7,x,x,-1,x,x
O=C(COC(=O)c1ccc(O)cc1)Nc1ccccc1,-15,-1,-2,-2,0,1,x
Cc1ccc(CNc2nc(NCc3ccccc3)nc3ccsc23)c(C)c1,24,-2,x,x,53*,x,101*
CC(C)C[C@H]1CN(CCCC[C@@H]2CNC(=O)C(=O)N2Cc2ccccc2)C(=O)C(=O)N1CC1CCCCC1,15,0,x,x,0,x,x
O=C(NCCc1cccc(Cl)c1)c1ccc(Cl)c([N+](=O)[O-])c1,-5,1,7,0,81*,0,94*
O=C(Nc1ccc(Cl)cc1)Nc1nnc(Cc2ccc([N+](=O)[O-])cc2)s1,10,-2,-27,-1,83*,-10,63*
COc1ccc(OC)c(N(CC(=O)Nc2cccc(C(F)(F)F)c2)S(C)(=O)=O)c1,1,0,14,-1,0,3,x
CC(=O)Nc1nc(C)cs1,0,0,7,-1,0,-7,x
